# This sample holds only a part of the variants without activity.
# B1: tRNA (parent)
# chain: GUUCCGUUGGCGUAAUGGUAACGCGUCUCCCUCCUAAGGAGAAGACUGCGGGUUCGAGUCCCGUACGGAACG
# Variants of: B1
# Assay: yeast fitness relative to wild type (ratio to wild type); higher = fitter; tRNA-Arg(CCU), competitive growth, 37 C, YPD
# Method in brief: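 Genotype frequency changes were the basis for Darwinian fitness relative to wild type. The frequencies came from 100-nucleotide paired-end sequencing of gene amplicons from the start population and each end population of pooled yeast strains with tRNA-Arg(CCU) gene variants at the native locus. Competition ran in YPD at 37°C for 24 hours in six replicates, genotypes needed ≥ 100 starting reads, and estimates < 0.5 were set to 0.5.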
row,Variant,yeast fitness
1,U8C G12A C29G U47C,≤ 0.5
2,U8C C11U G17C C31A A65C,≤ 0.5
3,U8C A57G C66U,0.704
4,U8C U19A A40U,0.581
5,U8C C46U G52A,≤ 0.5
6,U8C A37C,0.892
7,U8G A37U C66U,≤ 0.5
8,U8C G25C G38A G58A C60U C62U,≤ 0.5
9,U8C C22U G58C,≤ 0.5
10,U8G A20G C60G C61A,≤ 0.5
11,U8C A42G A70C,≤ 0.5
12,U8C U13A C29A C31G,≤ 0.5
13,U8C A21U C24A,≤ 0.5
14,U8C A14U C30A C66U A70G,0.546
15,U8C G12A U19C C34G C66U A69U,≤ 0.5
16,U8C C31G A45G C62G,≤ 0.5
17,U8C A21U U53G A57C,≤ 0.5
18,U8C G44A U53C C55U A70U,≤ 0.5
19,U8C A15C C27U A45C,≤ 0.5
20,U8C A15U A20C G23A G50C,≤ 0.5
21,U8C C49A G68C,≤ 0.5
22,U8C A43U G50C,≤ 0.5
23,U8A U54C,0.657
24,U8C C27U C34G,≤ 0.5

row,Variant,yeast fitness
1,U8C G12A C29U U35G C62U,≤ 0.5
2,U8C C29A C34G A36G A40C G41A U47A U64C,≤ 0.5
3,U8C G12A G18A A45C,≤ 0.5
4,U8C G17A,0.711
5,U8C A42G G68A,0.63
6,U8C C34G,0.574
7,U8C C30G C31G C55U,≤ 0.5
8,U8C C11U C46U C49A,≤ 0.5
9,U8C C22G U54A U59A C61U,≤ 0.5
10,U8C A15C G41A G52C,≤ 0.5
11,U8C C30G C31G U54C C61G,≤ 0.5
12,U8C A20U C29U C30G A37G G44A,≤ 0.5
13,U8C G18C G50A C60U,0.546
14,U8C C11U U16C C46U C49A,0.573
15,U8C G17A G41C U64A A65C,≤ 0.5
16,U8C A15C A57G A69C,≤ 0.5
17,U8G A21U G56A,≤ 0.5
18,U8C C27U C31A,0.56
19,U8C A20G C61G,≤ 0.5
20,U8C C30G C49A G68A,≤ 0.5
21,U8C U13A C22G C24G A36U A40C G51C,≤ 0.5
22,U8C A15U C22U A40C G48C U54C C62U,0.557
23,U8G A37C G52C G58C,≤ 0.5
24,U8C U32G C49G,≤ 0.5

row,Variant,yeast fitness
1,U8C C24U U26A,0.607
2,U8C G23A G44C A45U C49A,≤ 0.5
3,U8C U28G C30G A40C A42U,0.54
4,U8C A42U C62A C66U,≤ 0.5
5,U8C U13C U47C A65G,≤ 0.5
6,U8C A15C U32C A69C,≤ 0.5
7,U8C U26C A37U A57G,≤ 0.5
8,U8C G38C C49U C62U A69U,0.568
9,U8C A15C U32C,≤ 0.5
10,U8C A21G A70G,0.747
11,U8C A20G A65G G68A,≤ 0.5
12,U8C G9C A37U G38A G39A,≤ 0.5
13,U8G A21C G56C,0.766
14,U8C U32C G44A G56A,≤ 0.5
15,U8C A45U A65U,0.709
16,U8C A21G A42G,0.675
17,U8C U28C C30G C31G A65C,≤ 0.5
18,U8C A15U U16A U26A G58A,≤ 0.5
19,U8C A20C G51A,≤ 0.5
20,U8C G25A A37C G68U,≤ 0.5
21,U8G A45U G50A A69C,≤ 0.5
22,U8C C29A,0.664
23,U8C C29U,0.937
24,U8C C11A G18C C27G,≤ 0.5

row,Variant,yeast fitness
1,U8C A14C C27G C46G A65G,≤ 0.5
2,U8C C22G C27U C49U U64C,≤ 0.5
3,U8C C33U A36C A43G A57U,≤ 0.5
4,U8C C11G G63A C66G,≤ 0.5
5,U8C C34G G58C C62U,≤ 0.5
6,U8C G10A U35A,≤ 0.5
7,U8C C11U C34G,≤ 0.5
8,U8C A21U C34A A40C G68C,≤ 0.5
9,U8C A15C A45C,0.674
10,U8C A15G G25C A45U,0.684
11,U8C G18C C27A C33U A65C A69C,≤ 0.5
12,U8C A15C,0.848
13,U8C A15C U32C C61U A65U C66U,≤ 0.5
14,U8G A15U A20C A69C,≤ 0.5
15,U8C C30G C31G C66U,≤ 0.5
16,U8C G23U A42G C60A,≤ 0.5
17,U8C A45U C49U,0.714
18,U8C C27U C31A C55A G56A,0.579
19,U8C A42G G51U A57U,≤ 0.5
20,U8C A42U,0.791
21,U8C A21C C27U C49U G58C C61A A65U,≤ 0.5
22,U8C U19G C22U C31U A40U G67A,0.53
23,U8C G23C,0.642
24,U8C C34A C61G G68C,≤ 0.5

row,Variant,yeast fitness
1,U8C C27U C31A C55A G56A A65G,≤ 0.5
2,U8C A21U U32A C49U C55U,≤ 0.5
3,U8C U16C A65G,0.707
4,U8C A14C C33A C46A,≤ 0.5
5,U8G A70U,0.59
6,U8C G51A,0.817
7,U8C U19A A40C G44C G48C U53G,≤ 0.5
8,U8C C29U U35G C62U,≤ 0.5
9,U8C U16C A69C,0.709
10,U8C U16A C27U C55G,0.691
11,U8C U16C C61G A69C,≤ 0.5
12,U8G A21G G23A U64C,≤ 0.5
13,U8A U32G A36C U47G,≤ 0.5
14,U8C C30G,0.674
15,U8C C30A,0.948
16,U8C C30U,0.935
17,U8C U16C A21C C49A G58A C66U G68A,≤ 0.5
18,U8C A21G A69C,0.761
19,U8C C66G,0.75
20,U8C C66U,0.892
21,U8C C66A,0.687
22,U8C C24U A45U,0.608
23,U8C C22G C49U U64C,0.679
24,U8C C11A C66G,≤ 0.5

row,Variant,yeast fitness
1,U8C A14U G48C A70C,≤ 0.5
2,U8A U26C,0.646
3,U8A U26G,0.666
4,U8C G10C A42G A43G C55U,0.724
5,U8C G51A C62A,≤ 0.5
6,U8C A36G,0.865
7,U8C A14G G68A,0.534
8,U8C G44C C60G,0.53
9,U8C C24G C29A A43U G68C,≤ 0.5
10,U8C G48A,0.899
11,U8C G18A,0.686
12,U8C C61A A65U,≤ 0.5
13,U8C U47C A69C,0.714
14,U8G A15G C24U C29G A45C C60A,0.551
15,U8C C24U A42C G50U,0.674
16,U8C G9A U13G C62U,≤ 0.5
17,U8G A14C G17C C61G,≤ 0.5
18,U8C G17A A70U,≤ 0.5
19,U8C C27U A40G G44A C62A,≤ 0.5
20,U8C G9A C22U C30A C49A C55A C62U C66U,≤ 0.5
21,U8C C27G G39C,≤ 0.5
22,U8G A20G U47G A57G,0.654
23,U8A U47A C60A,≤ 0.5
24,U8C G44A C55U,≤ 0.5

row,Variant,yeast fitness
1,U8C A14C C33A C46A G67A,≤ 0.5
2,U8C A69U,0.933
3,U8C A69C,0.991
4,U8C G12A C31G A40C A45C G48C,≤ 0.5
5,U8C G38A G52A,≤ 0.5
6,U8C C46A,1.01
7,U8C C46U,1.03
8,U8C G18C A21C C61U C66U,≤ 0.5
9,U8C G50A A69U,0.804
10,U8C G12A A45U G48A,≤ 0.5
11,U8C U19A C31A G41C A45G G50C C62U,≤ 0.5
12,U8C U19A A57C U64A,≤ 0.5
13,U8C A14U C22G C30U A57C C61A G67A,≤ 0.5
14,U8C G48C G63C A70C,≤ 0.5
15,U8C A45C C46U,0.716
16,U8C A20G C34G A37G G44A,0.627
17,U8C C22A U64A G68C,≤ 0.5
18,U8C A45C C66U,0.626
19,U8G A43C G51A,≤ 0.5
20,U8C A70C,0.922
21,U8C G23C C27G G50A C66G A69G,0.836
22,U8A U26A C55G,≤ 0.5
23,U8C A43C C49G C61A,0.693

# Source: the RNAGym collection of RNA variant scans (doi:10.1126/science.aae0568)
